The source made the active and inactive calls. The rule behind the calls is not given here. Numbered stars: 1 amine (or outer) side, 2 acyl side, 3 side chain; on linkers, the order of the positions; unused ones are H or OH. Square brackets hold non-standard residues; d marks the D form. Peptide text beside a SMILES is read from it. X1 = O=C([C@@H]1Cc2nc[nH]c2CN1[*:1])[*:2]; Tic = O=C(O)[C@@H]1Cc2ccccc2CN1
Experiments:
[1] = molecular target: T1, Type-1 angiotensin II receptor (Homo sapiens) (UniProt P30556); experiment: Displacement of [3H]valsartan from human recombinant AT1 receptor expressed in CHO cells at 10 uM after 40 mins by liquid scintillation counting; assay type: cell-based
T1 sequence (whole entry): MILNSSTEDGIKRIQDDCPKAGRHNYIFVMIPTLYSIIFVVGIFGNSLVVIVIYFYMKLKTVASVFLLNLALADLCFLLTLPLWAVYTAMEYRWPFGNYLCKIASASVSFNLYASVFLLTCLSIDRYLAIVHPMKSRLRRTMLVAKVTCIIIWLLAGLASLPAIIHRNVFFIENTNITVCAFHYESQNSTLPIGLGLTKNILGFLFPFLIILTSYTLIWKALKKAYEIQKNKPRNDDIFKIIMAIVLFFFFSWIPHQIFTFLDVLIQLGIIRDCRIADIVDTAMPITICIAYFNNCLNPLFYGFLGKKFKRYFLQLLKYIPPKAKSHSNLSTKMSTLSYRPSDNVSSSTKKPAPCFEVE
Outline: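 Intact CHO-AT1 cells, human AT1 receptor stably expressed, prewashed in PBS, then 15 min in DMEM at 37 °C. Test agent at 10^-5 M with [3H]Valsartan (final 1.5 nM) for 40 min at 37 °C. Nonspecific binding with 1 μM Candesartan. Specific binding reported as percent of control, binding in medium only. Cell-bound radioactivity solubilized in 0.2 M NaOH and counted.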

[2] = Metabolic stability in CHOK1 cells harboring endogenous IRAP at 0.1 to 10000 nM pretreated for 40 mins by [3H]angiotensin 4 competition binding assay in absence of chelator EDTA and 1, 10-phenantroline; assay type: ADME, cell-based, Cricetulus griseus; settings: chinese hamster, cho-k1, 40 min, 10 µM
Outline: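 Membrane homogenates of CHO-K1 cells carrying endogenous IRAP, equivalent to 4×10^5 cells, in 50 mM Tris-HCl pH 7.4 assay buffer. Preincubated 40 min at 37 °C with compound, no chelator added. [3H]Ang IV (final 3 nM) then added for 30 min at 37 °C. Nonspecific binding with 10 μM Ang IV. Filtered on BSA-presoaked GF/B filters and counted. Specific binding given as percent of control.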

[3] = molecular target: T2, Type-1 angiotensin II receptor (Homo sapiens, UniProt P30556); experiment: Displacement of [3H]valsartan from human recombinant AT1 receptor expressed in CHO cells after 40 mins by liquid scintillation counting; assay type: cell-based
T2 sequence (P30556 whole entry): T1 sequence (whole entry)
Outline: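 CHO cells stably expressing human AT1 receptor, washed twice in PBS at room temperature, then 15 min in DMEM at 37 °C. Competition with [3H]Valsartan (final 1.5 nM) over a full dose range for 40 min at 37 °C. Nonspecific binding defined with 1 μM Candesartan. Cells washed 3× in cold PBS and lysed in 0.2 M NaOH before scintillation counting. IC50 by nonlinear regression, Ki by Cheng–Prusoff.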

Row | SMILES | Activity [1] | Stability [2] | Ki [3] [nM]
1 | CC[C@H](C)[C@H](NC(=O)[C@H](Cc1ccc(O)cc1)NC(=O)[C@@H](N)C(C)C)C(=O)N[C@H]1Cc2c([nH]c3ccccc23)CN(CC(=O)N[C@@H](Cc2ccccc2)C(=O)O)C1=O | inactive | Unstable | –
2 | CC[C@H](C)[C@H](NC(=O)[C@H](Cc1ccc(O)cc1)NC(=O)[C@@H](N)C(C)C)C(=O)N1Cc2ccccc2C[C@H]1C(=O)N1CCC[C@H]1C(=O)N[C@@H](Cc1ccccc1)C(=O)O (H-VYI[Tic]PF-OH) | inactive | – | –
3 | CC[C@H](C)[C@H](NC(=O)[C@H](Cc1ccc(O)cc1)NC(=O)[C@@H](CN)C(C)C)C(=O)N[C@H]1Cc2c([nH]c3ccccc23)CN(CC(=O)N[C@@H](Cc2ccccc2)C(=O)O)C1=O | inactive | Stable | –

Now from value to compound:

Row | Activity [1] | Stability [2] | Ki [3] [nM] | SMILES
4 | Active | Stable | 141 | CC[C@H](C)[C@H](NC(=O)[C@H](Cc1ccc(O)cc1)NC(=O)[C@@H](CN)C(C)C)C(=O)N[C@H]1Cc2ccccc2CN(CC(=O)N[C@@H](Cc2ccccc2)C(=O)O)C1=O
5 | inactive | Unstable | – | CC[C@H](C)[C@H](NC(=O)[C@H](Cc1ccc(O)cc1)NC(=O)[C@@H](N)C(C)C)C(=O)N[C@H]1Cc2ccccc2CN(CC(=O)N[C@@H](Cc2ccccc2)C(=O)O)C1=O
6 | inactive | – | – | CC[C@H](C)[C@H](NC(=O)[C@H](Cc1ccc(O)cc1)NC(=O)[C@@H](N)C(C)C)C(=O)N1Cc2[nH]cnc2C[C@H]1C(=O)N1CCC[C@H]1C(=O)N[C@@H](Cc1ccccc1)C(=O)O (H-VYI[X1]PF-OH)

Source: ChEMBL document CHEMBL1154281 (J Med Chem, 2009)
